Published values gathered from unrelated publications.
Protocols differ between the studies behind these lines.
Target: Serine/threonine-protein kinase 24 (STK24, Homo sapiens, UniProt Q9Y6E0)

O=C1NC(=O)c2cc(Nc3ccc(F)cc3)c(Nc3ccc(F)cc3)cc21  remaining signal (cell-free assay; 0.5 µM): 93.7%
Cn1c2c(c3ccc(Cl)c(Cl)c31)C(C#N)C1(CCN(C(=O)OC(C)(C)C)CC1)NC2=O (racemic)  ΔTm (thermal stability, DSF; 10 µM): 0 °C
Cc1ccc(NC(=O)c2ccc(C)c(C(F)(F)F)c2)cc1C#Cc1nn(C2CCC(O)CC2)c2ncnc(N)c12 (stereo not drawn)  remaining signal (cell-free assay; 10 µM): 114%
CCN1CCN(Cc2ccc(NC(=O)c3ccc(C)c(/C=C/c4cnc5[nH]ccc5c4OC)c3)cc2C(F)(F)F)CC1  inhibition (target engagement in cells, inhibitor, chemoproteomics; A-375; 50 nM): -17%
CC(C)(C)c1nc2c(s1)c1nc(N)ncc1c1ccc(NS(=O)(=O)c3c(F)cccc3F)c(F)c12  remaining activity (enzyme activity, inhibitor, radiometric; 1 µM): 28%
CN1CC(Oc2cnc(C#N)cc2-c2ccn3nc(NC(=O)C4CC4)cc3c2)C1  inhibition (enzyme activity, inhibitor; 1 µM): 6%
O=C(Nc1cnn(-c2csc(C(=O)NC3COC3)c2)c1)Nc1c(F)cccc1Cl  remaining activity (enzyme activity, inhibitor; 5 µM): 81.6%
O=C(Nc1cccnn1)N1CCC(=Cc2cccc(Oc3ccc(C(F)(F)F)cn3)c2)CC1  remaining binding (cell-free assay, competition with immobilised ligand; 1 µM): 100%
Cc1ccc(Nc2nccc(N(C)c3ccc4c(C)n(C)nc4c3)n2)cc1S(N)(=O)=O  inhibition (enzyme activity, inhibitor; 10 µM): -24%
COc1cc(Nc2cnc(C#N)c(O[C@H](C)CN(C)C)n2)ncc1-c1cnn(C)c1  remaining activity (enzyme activity, inhibitor, radiometric; 1 µM): 89%
O=C(O)c1cc(-c2ccc(C3CCNCC3)cc2)c2ccc(-c3ccc(C(F)(F)F)cc3)cc2c1  remaining binding (cell-free assay, competition with immobilised ligand; 1 µM): 100%
Cc1sc(C(=O)NC2COC2)cc1-n1cc(NC(=O)Nc2c(F)cccc2Cl)cn1  remaining activity (enzyme activity, inhibitor; 10 µM): 67.3%
COc1cc(Cl)c(C(=O)N[C@@H](CN[C@H]2CC[C@@H](N)CC2)Cc2ccc(C#N)cc2)cc1-c1ccc(CN[C@H](C)c2ccc(C)cc2)o1  remaining activity (enzyme activity, inhibitor; 1 µM): 96%
CN(c1nccc(-c2cnn3ncccc23)n1)C1CC1  remaining signal (cell-free assay; 1 µM): 100%
COc1cc2ncnc(Nc3ccc(Oc4ccccc4)c(C)c3C)c2cc1OC  inhibition (enzyme activity, inhibitor; 1 µM): 10%
Cn1c2c(c3ccc(Cl)c(Cl)c31)C(C#N)C1(CCCC1)NC2=O (stereo not drawn)  ΔTm (thermal stability, DSF; 10 µM): 0.8 °C
COc1cc(Nc2c(C#N)cnc3cc(OCCCN4CCN(C)CC4)c(OC)cc23)c(Cl)cc1Cl  remaining signal (cell-free assay; 0.5 µM): 11%
CC1=C(C#N)C(c2ccc3c(c2)c(NC(=O)c2ccccc2C)nn3C)C(C#N)=C(C)N1  remaining binding (cell-free assay, competition with immobilised ligand; 1 µM): 100%
CCN1CCN(Cc2ccc(NC(=O)c3ccc(C)c(Oc4ccnc5[nH]ccc45)c3)cc2C(F)(F)F)CC1  inhibition (target engagement in cells, inhibitor, chemoproteomics; Huh-7; 1 µM): -56%
COc1ccc2c(c1)O[C@H](c1ccc(OC)c(OC)c1)C[C@@H]2NC(=O)C1(c2ccc3c(c2)OC(F)(F)O3)CC1  remaining binding (cell-free assay, competition with immobilised ligand; 1 µM): 92%
Cn1c2c(c3ccc(Cl)c(Cl)c31)C(C#N)C1(CCOCC1)NC2=O (stereo not drawn)  ΔTm (thermal stability, DSF; 10 µM): -0.3 °C
Cc1cc(NC(=O)c2cccc3cc(-c4cccc5[nH]nc(N)c45)ccc23)ccc1F  activity vs control (enzyme activity, inhibitor; 0.1 µM): 116%
O=C1CCc2cc(Nc3cc(OC4CCOCC4)c([N+](=O)[O-])cc3Cl)ccc2N1  remaining binding (cell-free assay, competition with immobilised ligand; 1 µM): 97%
N#CCCc1ccc2c(c1)-c1[nH]c3ccc([N+](=O)[O-])cc3c1CC(=O)N2  remaining signal (cell-free assay; 0.5 µM): 57.7%
O=C(Nc1ccc(Oc2ccc(F)cc2)cc1)N1CCc2ncccc2[C@H]1c1ccc(F)cc1  remaining binding (cell-free assay, competition with immobilised ligand; 1 µM): 93%
Cn1cncc1C1=CN(c2ncnc3[nH]cnc23)CCS1  inhibition (enzyme activity, inhibitor, radiometric; 2 µM): -15.6%
COc1cccc2c(NCc3ccccc3)nc(-n3c(N)nc4ccccc43)nc12  inhibition (target engagement in cells, inhibitor, chemoproteomics; 20 mM): -9.9%
CNC(=O)c1cc(Oc2ccc(NC(=O)Nc3ccc(Cl)c(C(F)(F)F)c3)cc2)ccn1  inhibition (enzyme activity, inhibitor; 10 µM): -46%
COc1ccc2c(O[C@@H]3C[C@H]4C(=O)N[C@]5(C(=O)O)CC5/C=C\CCCCC[C@H](NC(=O)OC5CCCC5)C(=O)N4C3)cc(-c3csc(NC(=O)C(C)C)n3)nc2c1C (stereo partly drawn)  remaining binding (cell-free assay, competition with immobilised ligand; 1 µM): 100%
Cn1c2c(c3ccc(Cl)c(Cl)c31)C(C#N)C1(CCNCC1)NC2=O (racemic)  ΔTm (thermal stability, DSF; 10 µM): -0.7 °C
CN(C)c1ncnc(-c2ccc3nc(Nc4cc(CN5CCN(C(=O)CC(F)(F)F)CC5)ccn4)[nH]c3c2)c1Cl  remaining binding (cell-free assay, competition with immobilised ligand; 1 µM): 90%
Cn1c2c(Cl)c(Cl)ccc2c2cc(N)[nH]c(=O)c21  ΔTm (thermal stability, DSF; 10 µM): 0.6 °C
Oc1ccc(-c2nc(-c3ccncc3)c(-c3ccc(F)cc3)[nH]2)cc1  remaining signal (cell-free assay; 0.5 µM): 95.2%
